Laboratory results reported in ChEMBL document CHEMBL1649230, “Aryl rhodanines specifically inhibit staphylococcal and enterococcal biofilm formation” (Antimicrob Agents Chemother, 2009).
Active and inactive are the calls of the source. The rule behind the calls is not given here.

Tests used:
Staphylococcus aureus [1] = experiment: Antimicrobial activity against Staphylococcus aureus ATCC 35556 assessed as inhibition of bacterial biofilm formation after 18 hrs by broth microdilution method in presence of 1 ug/ml fibrinogen; format: functional
Method in brief: (§1)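 Polystyrene 96-well wells precoated with 100 μl fibronectin or fibrinogen (0–20 μg protein/ml) for 24 h at 4°C. Wells then washed with sterile water. The standard MBIC biofilm assay followed: 0.5× TSB with 1% glucose, 2% DMSO, 18 h at 37°C, crystal violet read at OD600.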

Staphylococcus aureus [2] = experiment: Antimicrobial activity against Staphylococcus aureus ATCC 35556 assessed as inhibition of bacterial biofilm formation after 18 hrs by broth microdilution method in presence of 10 ug/ml fibrinogen; format: functional; method in brief: as §1
Enterococcus faecalis [3] = experiment: Antimicrobial activity against vancomycin-resistant Enterococcus faecalis ATCC 51575 assessed as inhibition of bacterial biofilm after 18 hrs by broth microdilution method; format: functional
Method in brief: (§2)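 Biofilm MBIC on tissue culture-treated polystyrene 96-well plates. Twofold dilutions, 0.2 to 100 μM final, with 2% DMSO final. Inoculum was an overnight culture diluted 1:100 (~5 × 10^6 cells/well) in 0.5× TSB plus 1% glucose, grown 18 h at 37°C. Wells washed, heat-fixed 60°C 60 min, stained with 0.06% crystal violet, OD600 read. MBIC is the lowest concentration giving ≥80% inhibition versus untreated; geometric mean of ≥3 experiments.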

Enterococcus faecalis [4] = experiment: Antimicrobial activity against Enterococcus faecalis ATCC 51575 on medical grade silicone disk assessed as inhibition of bacterial biofilm after 18 hrs by broth microdilution method; format: functional
Enterococcus faecium [5] = experiment: Antimicrobial activity against vancomycin-resistant Enterococcus faecium isolate EF1509 assessed as inhibition of bacterial biofilm after 18 hrs by broth microdilution method; format: functional; method in brief: as §2
Staphylococcus aureus [6] = experiment: Antimicrobial activity against community acquired Staphylococcus aureus NCTC 8325 assessed as inhibition of bacterial biofilm after 18 hrs by broth microdilution method; format: functional
Method in brief: (§3)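 Static biofilm in tissue culture-treated polystyrene 96-well plates in 0.5× TSB with 1% glucose. Overnight culture diluted 1:100 gives about 5 × 10^6 cells/well. Compound 2-fold series, final 0.2–100 μM, 2% DMSO. Incubated 18 h at 37°C. Washed, heat-fixed 60°C for 60 min, stained with 0.06% crystal violet, read at OD600. MBIC is the lowest concentration giving ≥80% inhibition versus untreated. Geometric mean of ≥3 independent experiments.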

Staphylococcus aureus [7] = experiment: Antimicrobial activity against community acquired community-acquired Staphylococcus aureus MW2 assessed as inhibition of bacterial biofilm after 18 hrs by broth microdilution method; format: functional; method in brief: as §2
Staphylococcus aureus [8] = experiment: Antimicrobial activity against community acquired methicillin-resistant Staphylococcus aureus isolate 49404 assessed as inhibition of bacterial biofilm after 18 hrs by broth microdilution method; format: functional; method in brief: as §2
Staphylococcus aureus [9] = experiment: Antimicrobial activity against community acquired methicillin-resistant Staphylococcus aureus isolate 44081 assessed as inhibition of bacterial biofilm after 18 hrs by broth microdilution method; format: functional; method in brief: as §2
Staphylococcus aureus [10] = experiment: Antimicrobial activity against hospital acquired methicillin-resistant Staphylococcus aureus isolate 1094 assessed as inhibition of bacterial biofilm after 18 hrs by broth microdilution method; format: functional; method in brief: as §2
[11] = tested on: Staphylococcus epidermidis; experiment: Antimicrobial activity against Staphylococcus epidermidis ATCC 35984 assessed as inhibition of bacterial biofilm after 18 hrs by broth microdilution method; format: functional; method in brief: as §3
[12] = tested on: Staphylococcus epidermidis; experiment: Antimicrobial activity against Staphylococcus epidermidis 1457 assessed as inhibition of bacterial biofilm after 18 hrs by broth microdilution method; format: functional; method in brief: as §3
[13] = tested on: Staphylococcus epidermidis; experiment: Antimicrobial activity against coagulase-negative Staphylococcus epidermidis isolate WTBF-45 assessed as inhibition of bacterial biofilm after 18 hrs by broth microdilution method; format: functional; method in brief: as §2
[14] = tested on: Staphylococcus epidermidis; experiment: Antimicrobial activity against coagulase-negative Staphylococcus epidermidis isolate WTBF-48 assessed as inhibition of bacterial biofilm after 18 hrs by broth microdilution method; format: functional; method in brief: as §3
[15] = tested on: Staphylococcus epidermidis; experiment: Antimicrobial activity against coagulase-negative Staphylococcus epidermidis isolate WTBF-46 assessed as inhibition of bacterial biofilm after 18 hrs by broth microdilution method; format: functional; method in brief: as §3
Enterococcus faecium [16] = experiment: Antimicrobial activity against vancomycin-resistant Enterococcus faecium isolate F1181 assessed as inhibition of bacterial biofilm after 18 hrs by broth microdilution method; format: functional; method in brief: as §2
[17] = tested on: Staphylococcus epidermidis; experiment: Antimicrobial activity against Staphylococcus epidermidis 1457 on medical grade silicone disk assessed as inhibition of bacterial biofilm after 18 hrs by broth microdilution method; format: functional
Staphylococcus aureus [18] = experiment: (§4) Antimicrobial activity against Staphylococcus aureus ATCC 35556 assessed as inhibition of primary adhesion of bacterial biofilm to silicone disk under static condition at MBIC after 30 mins by fluorescence emission using BaclLight Live Dead stain; format: functional, organism-based
Method in brief: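 Mid-log S. aureus ATCC 35556 (OD600 0.5) grown in TSB at 37°C, washed, resuspended in PBS. Compound added (0× to 8× MBIC, 2% DMSO). Suspension placed on tissue culture-treated polystyrene or PVC 96-well plates (eight wells per level) or silicone disks in 24-well plates (three wells). Incubated 30 min at 37°C, then washed. BacLight Live/Dead fluorescence read (ex 485, em 530 nm). Result given as fraction adherent versus untreated.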

Staphylococcus aureus [19] = experiment: as §4, with “to polystyrene surface” for “to silicone disk”, “condition pretreated with 4 times compound” for “condition at”, “MBIC for 30 mins measured” for “MBIC”; format: functional
Method in brief: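 PBS suspension of mid-log S. aureus ATCC 35556 exposed to compound in tubes for 30 min at 37°C. Cells centrifuged to remove free compound and resuspended in PBS at the original density. They were then placed on tissue culture-treated polystyrene for 30 min at 37°C. Wells washed, BacLight Live/Dead fluorescence read (ex 485, em 530 nm). Fraction adherent calculated versus untreated.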

Staphylococcus aureus [20] = experiment: Antimicrobial activity against Staphylococcus aureus ATCC 35556 assessed as inhibition of bacterial biofilm formation after 18 hrs by broth microdilution method in presence of 10 ug/ml fibronectin; format: functional; method in brief: as §1
Staphylococcus aureus [21] = experiment: Antimicrobial activity against Staphylococcus aureus NCTC 8325 on medical grade silicone disk assessed as inhibition of bacterial biofilm after 18 hrs by broth microdilution method
Enterococcus faecalis [22] = experiment: Antimicrobial activity against Enterococcus faecalis isolate F177 on medical grade silicone disk assessed as inhibition of bacterial biofilm after 18 hrs by broth microdilution method
Staphylococcus aureus [23] = experiment: Antimicrobial activity against community acquired methicillin-resistant Staphylococcus aureus isolate 33548 assessed as inhibition of bacterial biofilm after 18 hrs by broth microdilution method; format: functional; method in brief: as §2
Enterococcus gallinarum [24] = experiment: Antimicrobial activity against vancomycin-resistant Enterococcus gallinarum isolate 2392 assessed as inhibition of bacterial biofilm after 18 hrs by broth microdilution method; format: functional; method in brief: as §2
Enterococcus gallinarum [25] = experiment: Antimicrobial activity against vancomycin-resistant Enterococcus gallinarum isolate 2392 on medical grade silicone disk assessed as inhibition of bacterial biofilm after 18 hrs by broth microdilution method; format: functional
Method in brief: (§5)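 Medical-grade silicone disks glued to 24-well plate bottoms. Compound added to a 1:100 overnight-culture inoculum (0.5× TSB, 1% glucose) at 2% DMSO final; ≥3 wells each, ~18 h at 37°C. Washed with water, heat-fixed 60°C 60 min, stained with 0.06% crystal violet, eluted with 30% acetic acid, OD600 read. Repeated ≥3 times.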

Enterococcus faecalis [26] = experiment: Antimicrobial activity against vancomycin-resistant Enterococcus faecalis isolate F177 on medical grade silicone disk assessed as inhibition of bacterial biofilm after 18 hrs by broth microdilution method; format: functional; method in brief: as §5

Structure (SMILES)	MBIC (Staphylococcus aureus [1]) [µM]	MBIC (Staphylococcus aureus [2]) [µM]	MBIC (Enterococcus faecalis [3]) [µM]	MBIC (Enterococcus faecium [5])	MBIC (Staphylococcus aureus [6]) [µM]	MBIC (Staphylococcus aureus [7]) [µM]	MBIC (Staphylococcus aureus [8]) [µM]	MBIC (Staphylococcus aureus [9]) [µM]	MBIC (Staphylococcus aureus [10]) [µM]	MBIC [11] [µM]	MBIC [12] [µM]	MBIC [13] [µM]	MBIC [14] [µM]	MBIC [15] [µM]	MBIC (Enterococcus faecium [16])	MBIC90 [17] [µM]	MBIC (Staphylococcus aureus [20]) [µM]	MBIC90 (Staphylococcus aureus [21]) [µM]	MBIC90 (Enterococcus faecalis [22])	MBIC (Enterococcus gallinarum [24])	other results
CCOc1cc(/C=C2\SC(=S)N(c3cccnc3)C2=O)ccc1O	12.5	12.5	21	21 µM	12.5	21	31.5	25	25	12.5	12.5	17.7	17.7	25	>=100 uM	35.4	12.5	25	19.8 µM	–	MBIC90 (Enterococcus faecalis [4]): 19.8 µM; inhibition (Staphylococcus aureus [18]): Active; inhibition (INH) (Staphylococcus aureus [19]): >=80%
C=CCOc1cc(/C=C2\SC(=S)N(c3ccc(F)cc3)C2=O)ccc1O	3.125	3.125	35.4	59.5 µM	14.9	25	15.7	39.7	100	17.7	29.7	25	12.5	70.7	>=100 uM	59.5	3.125	100	100 µM	>=100 uM	MBIC90 (Enterococcus faecalis [4]): 100 µM; MBIC (Staphylococcus aureus [23]): 31.5 µM; MBIC90 (Enterococcus gallinarum [25]): 100 µM
CCOc1cc(/C=C2\SC(=S)N(c3cccc(F)c3)C2=O)ccc1O	6.25	6.25	63	>=100 uM	25	31.5	–	–	100	25	50	50	50	59.5	>=100 uM	59.5	6.25	70.7	>=100 uM	50 µM	MBIC (Enterococcus faecalis [4]): 63 µM; MBIC90 (Enterococcus faecalis [26]): >=100 uM; MBIC (Staphylococcus aureus [23]): 35.4 µM; MBIC90 (Enterococcus gallinarum [25]): >=100 uM
CCOc1cc(/C=C2\SC(=S)N(c3ccc(F)cc3)C2=O)ccc1O	3.125	3.125	–	>=100 uM	25	42	63	79.4	100	17.7	42	25	25	50	>=100 uM	42	6.25	79.4	>=100 uM	84.1 µM	MBIC (Enterococcus faecalis [4]): 29.7 µM; MBIC90 (Enterococcus faecalis [26]): >=100 uM; MBIC90 (Enterococcus gallinarum [25]): >=100 uM; inhibition (Staphylococcus aureus [18]): Active; inhibition (INH) (Staphylococcus aureus [19]): >=80%
